The record followed here is ChEMBL document CHEMBL4732178, “Dioxotriazine derivatives as a new class of P2X receptor antagonists: Identification of a lead and initial SAR studies” (Bioorg Med Chem Lett, 2021).

Structures are written as SMILES.

Data set [1] can be described thus: Clearance in rat at 0.5 mg/kg, iv or 1 mg/kg, po. Conditions: in vivo. The class given is ADME, organism-based.
Data set [2] in a line: Oral bioavailability in rat or 1 mg/kg. The class given is ADME, organism-based. Conditions: in vivo.
Data set [3] in a line: Microsomal stability in rat liver microsomes assessed as parent compound remaining incubated for 30 mins in presence or absence of NADPH generating system. Type of data set: ADME, Microsome. Conditions: read-out: Stabilty. The essentials:
(§1)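 Compound incubated 30 min at 37 °C with human or rat liver microsomes (0.5 mg protein/mL), with or without NADPH-generating system; percent parent remaining reported.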

Data set [4] is described as follows: Microsomal stability in human liver microsomes assessed as parent compound remaining incubated for 30 mins in presence or absence of NADPH generating system. Type of data set: ADME, Microsome. Conditions: read-out: Stabilty. The essentials:
as §1
In general terms: Microsomes from liver hold many membrane-bound enzymes, among them those of drug oxidation.

The nature of data set [5]: Half life in rat at 0.5 mg/kg, iv or 1 mg/kg, po. Type of data set: ADME, organism-based. Conditions: in vivo.
Data set [6] can be described thus: Cmax in rat at 3 mg/kg, po. Type of data set: ADME, organism-based. Conditions: in vivo. The arrangement: route oral, dose 3 mg/kg.
The nature of data set [7]: AUC in rat at 3 mg/kg, po. Type of data set: ADME, organism-based. Conditions: in vivo. The arrangement: dose 3 mg/kg.
A short description of data set [8]: Half life in rat at 1 mg/kg, iv or 3 mg/kg, po. Type of data set: ADME, organism-based. Conditions: in vivo.
The nature of data set [9]: Clearance in rat at 1 mg/kg, iv or 3 mg/kg, po. As to conditions: in vivo. The class given is ADME, organism-based.
Data set [10] can be described thus: Oral bioavailability in rat at 3 mg/kg. The class given is ADME, organism-based. Conditions: in vivo.

In data set [1], `CC(C)Oc1ccc(Nc2nc(=O)n(C(C)C)c(=O)n2Cc2ccc(Cl)cc2)cc1` had a clearance of 1.43 L/h/kg. For the same compound, in [2], the bioavailability amounted to 25.2%.
Consider `CC(C)Oc1ccc(Nc2nc(=O)n(CCC#N)c(=O)n2Cc2ccc(Cl)cc2)cc1F`, for which the remaining at 0.5 h was found to be 30% in [3] and 59% in data set [4].
On the same counts, the results for `CC(=O)n1c(=O)nc(Nc2ccc(OC(C)C)c(F)c2)n(Cc2ccc(Cl)cc2)c1=O` are 2% and 0%.
As to `CC(C)Oc1ccc(Nc2nc(=O)n(CCC(N)=O)c(=O)n2Cc2ccc(Cl)cc2)cc1F`, the values for the remaining at 0.5 h in data set [3] and in [4] were 61% and 94%, respectively.
In the case of `CC(C)Oc1ccc(Nc2nc(=O)n(CCCC(=O)O)c(=O)n2Cc2ccc(Cl)cc2)cc1F`, the remaining at 0.5 h turned out to be 103% in [3] and 106% in data set [4].
For `CC(C)Oc1ccc(Nc2nc(=O)n(CC#N)c(=O)n2Cc2ccc(Cl)cc2)cc1F`, in that order: 41% and 68%.
For `CCn1c(=O)nc(Nc2ccc(OC(C)C)c(F)c2)n(Cc2ccc(Cl)cc2)c1=O`, the results for the remaining at 0.5 h in data set [3] and in data set [4] were 42% and 86%, respectively.
With `CC(C)Oc1ccc(Nc2nc(=O)n(CCO)c(=O)n2Cc2ccc(Cl)cc2)cc1F`, the remaining at 0.5 h came out at 60% in [3] and 92% in [4].
Consider `CC(C)Oc1ccc(Nc2nc(=O)n(CCCCO)c(=O)n2Cc2ccc(Cl)cc2)cc1F`, for which the values for the remaining at 0.5 h in data set [3] and in data set [4] were 36% and 59%, respectively.
For the compound `CC(C)Oc1ccc(Nc2nc(=O)n(CCC(=O)O)c(=O)n2Cc2ccc(Cl)cc2)cc1F`, the remaining at 0.5 h came out at 99% in data set [3] and 92% in data set [4].
Regarding `CC(=O)NCCCn1c(=O)nc(Nc2ccc(OC(C)C)c(F)c2)n(Cc2ccc(Cl)cc2)c1=O`, the remaining at 0.5 h was 15% in data set [3] and 47% in data set [4].
As for `CC(C)Oc1ccc(Nc2nc(=O)[nH]c(=O)n2Cc2ccc(Cl)cc2)cc1F`, the results for the remaining at 0.5 h in data set [3] and in data set [4] were 54% and 78%, respectively.
Consider `CC(C)Oc1ccc(/N=c2\[nH]c(=O)n(CC(=O)O)c(=O)n2Cc2ccc(Cl)cc2)cc1Cl`, for which, in data set [1], the clearance came to 0.102 L/h/kg. Moreover, the half-life in data set [5] is 2.1 h. The same compound showed a bioavailability in data set [2] of 71.2%.
Consider `CC(C)Oc1ccc(Nc2nc(=O)n(CCCO)c(=O)n2Cc2ccc(Cl)cc2)cc1F`, for which the results for the remaining at 0.5 h in data set [3] and in [4] were 29% and 82%, respectively.
For the compound `CC(C)Oc1ccc(Nc2nc(=O)n(CC(=O)O)c(=O)n2Cc2ccc(Cl)cc2)cc1F`, the remaining at 0.5 h in data set [3] was 97%; in data set [4], 99%.
Consider `CC(=O)NCCn1c(=O)nc(Nc2ccc(OC(C)C)c(F)c2)n(Cc2ccc(Cl)cc2)c1=O`, for which the remaining at 0.5 h in data set [3] amounted to 1%; in [4] it was 45%.
For `CC(C)Oc1ccc(Nc2nc(=O)n(Cc3ccccc3)c(=O)n2Cc2ccc(Cl)cc2)cc1F`, in that order: 1% and 21%.
With `CNC(=O)CCn1c(=O)nc(Nc2ccc(OC(C)C)c(F)c2)n(Cc2ccc(Cl)cc2)c1=O`, the remaining at 0.5 h was determined as 30% in data set [3] and 86% in data set [4].
In the case of `CC(C)Oc1ccc(Nc2nc(=O)n(CCC(=O)O)c(=O)n2Cc2ccc(Cl)cc2)cc1Cl`, the clearance in data set [1] was found to be 0.03 L/h/kg. In data set [5], this compound had a half-life of 6 h. The same compound gave a bioavailability in data set [2] of 43.2%.
On to `CC(C)Oc1ccc(Nc2nc(=O)n(C(C)C)c(=O)n2Cc2ccc(Cl)cc2)cc1F`, for which the remaining at 0.5 h is 49% in data set [3] and 36% in data set [4].
On to `CCCn1c(=O)nc(Nc2ccc(OC(C)C)c(F)c2)n(Cc2ccc(Cl)cc2)c1=O`, for which the remaining at 0.5 h in data set [3] was found to be 35%; in data set [4] it was 36%.
Turning to `CC(C)Oc1ccc(Nc2nc(=O)n(CC(C)(C)C(=O)O)c(=O)n2Cc2ccc(Cl)cc2)cc1F`, the highest level in data set [6] (Cmax) was 1.26 µg/mL. In addition, the area under the curve (AUC) in [7] came out at 6.99 µg·h/mL. In addition, the half-life in [8] is 9.6 h. Besides, in data set [9], the clearance is 0.18 L/h/kg. In data set [10], the bioavailability was 47.3%.
With `Cc1ccc(Cn2c(Nc3ccc(OC(C)C)c(Cl)c3)nc(=O)n(CCC(=O)O)c2=O)cc1`, in data set [7], the AUC stood at 14.3 µg·h/mL. In data set [8], this compound had a half-life of 1.6 h. Moreover, the clearance in [9] was 0.162 L/h/kg. In data set [10], this compound had a bioavailability of 71.8%.
In turn, `CC(C)Oc1ccc(Nc2nc(=O)c(CC(=O)O)cn2Cc2ccc(Cl)cc2)cc1Cl` returned a clearance in data set [1] of 0.498 L/h/kg. The same compound showed a half-life in data set [5] of 1.8 h. The same compound came in with a bioavailability in [2] of 79.9%.
`CC(C)Oc1ccc(Nc2cc(=O)n(CCC(=O)O)c(=O)n2Cc2ccc(Cl)cc2)cc1Cl`: the clearance in data set [1] is 0.126 L/h/kg. The compound also had a half-life in data set [5] of 2.2 h. The same compound had a bioavailability in [2] of 61.5%.
`COc1cc(C(C)C)c(Oc2cnc(NC(CO)CO)nc2N)cc1I` had a Cmax in data set [6] of 0.118 µg/mL. This compound gave an AUC in [7] of 0.369 µg·h/mL. The half-life in [8] is 1.1 h. Further, the clearance in data set [9] was determined as 2.52 L/h/kg. Besides, the bioavailability in data set [10] was determined as 30.3%.

One may read the bioavailability as dose-corrected exposure relative to a reference, in per cent. Higher therefore signals good availability. By half-life is commonly meant how long it takes for the measured level to halve. Higher therefore signals slow decline. Broadly, the Cmax is the maximum level reached in the sampled fluid or tissue. One may read the AUC as the area under the concentration-time curve, a measure of exposure.
